Test results as given in ChEMBL document CHEMBL4765342, “Substituted benzothiophene and benzofuran derivatives as a novel class of bone morphogenetic Protein-2 upregulators: Synthesis, anti-osteoporosis efficacies in ovariectomized rats and a zebrafish model, and ADME properties” (Eur J Med Chem, 2020).
Activity calls are given as the source filed them. No cut-off for these calls is given here.

Columns and labels:
[1] = Solubility in PBS buffer at pH 7.4 assessed as precipitation of compound at 10000 nM; assay type: physicochemical; details: pH 7.4, 10 µM
[2] = Solubility in PBS buffer at pH 7.4 assessed as precipitation of compound at 5000 nM; assay type: physicochemical; details: pH 7.4, 5 µM
[3] = Solubility in PBS buffer at pH 7.4 assessed as precipitation of compound at 2500 nM; assay type: physicochemical; details: pH 7.4, 2.5 µM
[4] = Solubility in PBS buffer at pH 7.4 assessed as precipitation of compound at 1250 nM; assay type: physicochemical; details: pH 7.4, 1.25 µM
[5] = Solubility in PBS buffer at pH 7.4 assessed as precipitation of compound at 625 nM; assay type: physicochemical; details: pH 7.4, 0.625 µM
[6] = Solubility in PBS buffer at pH 7.4 assessed as precipitation of compound at 312.5 nM; assay type: physicochemical; details: pH 7.4, 0.3125 µM
[7] = Solubility in PBS buffer at pH 7.4 assessed as precipitation of compound at 156.25 nM; assay type: physicochemical; details: pH 7.4, 0.15625 µM
[8] = Toxicity in Kunming mouse assessed as organism death administered orally for 3 days and observed for 17 days starting from drug administration; details: in vivo, po, 408 h, time 17 day
in vitro [9] = details: human
in vitro [10] = details: human; remark: listed apart in the source
Rattus norvegicus [11] = assay: Antiosteoporotic activity in Sprague-Dawley rat model of OVX-induced bone loss assessed as increase in trabecular bone volume at 30 mg/kg, ig administered for 3 months with 1 day break after 6 consecutive days administration; assay type: functional, organism-based
How it was run: (§1)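 Female SD rats given bilateral ovariectomy (sham: fat tissue removed instead), adapted 1 week beforehand; dosing began on postoperative day 10, n = 10 per group. Test drugs as 3 mg/mL suspension by gavage; raloxifene hydrochloride at 0.5 mg/mL. Controls got water. Tetracycline 30 mg/kg ip 16 and 3 days before euthanasia. Tibia stained sections give trabecular morphology and TBV%. BMD of L4-6 measured by densitometry under pentobarbital 45 mg/kg anaesthesia. Reported as mean ± SD.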

Rattus norvegicus [12] = assay: Antiosteoporotic activity in Sprague-Dawley rat model of OVX-induced bone loss assessed as increase in trabecular bone mineral density at 30 mg/kg, ig administered for 3 months with 1 day break after 6 consecutive days administration; assay type: functional, organism-based; how it was run: as §1
Rattus norvegicus [13] = assay: Antiosteoporotic activity in Sprague-Dawley rat model of OVX-induced bone loss assessed as increase in number of trabeculae at 30 mg/kg, ig administered for 3 months with 1 day break after 6 consecutive days administration; assay type: functional, organism-based; how it was run: as §1
Rattus norvegicus [14] = assay: Antiosteoporotic activity in Sprague-Dawley rat model of OVX-induced bone loss assessed as increase in thickness of trabeculae at 30 mg/kg, ig administered for 3 months with 1 day break after 6 consecutive days administration; assay type: functional, organism-based; how it was run: as §1
Rattus norvegicus [15] = assay: Antiosteoporotic activity in Sprague-Dawley rat model of OVX-induced bone loss assessed as narrowed gap between trabeculae at 30 mg/kg, ig administered for 3 months with 1 day break after 6 consecutive days administration; assay type: functional, organism-based; how it was run: as §1
[16] = Apparent permeability across apical to basolateral side in human Caco-2 cells at 10 uM incubated for 2 hrs LC-MS/MS analysis; assay type: ADME, cell-based; details: for Papp A→B at 2 h, 10 µM: Caco-2
How it was run: (§2)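 Caco-2 monolayers, apical to basolateral direction. Plates preincubated 30 min at 37 °C, then exposed to 10 µM compound for 2 h at 37 °C without shaking. Donor and receiver samples were quenched, centrifuged and measured by LC/MS/MS, in duplicate. Papp calculated from receiver concentration, area and time. Monolayer integrity checked by TEER and by Lucifer yellow leakage (30 min, 37 °C, ex 485/em 530 nm).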

[17] = Permeability across apical to basolateral side in human Caco-2 cells assessed as transepithelial electrical resistance at 10 uM incubated for 2 hrs LC-MS/MS analysis; assay type: ADME, cell-based; details: caco-2, 2 h; how it was run: as §2
[18] = Permeability across apical to basolateral side in human Caco-2 cells assessed as […] yellow leakage at 10 uM incubated for 2 hrs LC-MS/MS analysis; assay type: ADME, cell-based; details: caco-2, 2 h; how it was run: as §2

solubility [1] | solubility [2] | solubility [3] | solubility [4] | solubility [5] | solubility [6] | solubility [7] | SMILES | also measured
Insoluble | Insoluble | Insoluble | Insoluble | Insoluble | Insoluble | Insoluble | CCOC(=O)c1cc2ccc(OC)cc2s1 | –
Insoluble | Insoluble | Insoluble | Soluble | Soluble | Soluble | Soluble | CN(C)CCOC(=O)c1cc2cc3c(cc2s1)OCO3 | –
Insoluble | Insoluble | Soluble | Soluble | Soluble | Soluble | Soluble | COc1ccc2cc(C(=O)N(C)CCN(C)C)oc2c1 | –
– | – | – | – | – | – | – | COc1ccc2cc(C(=O)OCCP(=O)([O-])[O-])oc2c1.[Na+].[Na+] | LD50 [8]: > 500 mg/kg/day
– | – | – | – | – | – | – | CCOc1ccc(NC(C)=O)cc1 [PHENACETIN] | half-life at 0.5 h, 100 µM (in vitro [9]; microsomes): 26.5 min; microsomal CLint at 0.5 h, 100 µM (in vitro [10]; liver microsomes): 26.2 µL/min/mg
– | – | – | – | – | – | – | O=C(OCCN1CCOCC1)c1cc2cc3c(cc2s1)OCO3 [listing 1 of 2 here] | Activity (Rattus norvegicus [11]): Active; Activity (Rattus norvegicus [12]): Active
– | – | – | – | – | – | – | O=C(O)Cc1ccccc1Nc1c(Cl)cccc1Cl [DICLOFENAC] | microsomal CLint at 0.5 h, 100 µM (in vitro [10]; microsomes): 197 µL/min/mg
Insoluble | Soluble | Soluble | Soluble | Soluble | Soluble | Soluble | COc1ccc2cc(C(=O)OCCCN(C)C)oc2c1 | –
– | – | – | – | – | – | – | COc1ccc2cc(C(=O)OCCCN(C)C)sc2c1.CS(=O)(=O)O | LD50 [8]: > 500 mg/kg/day
– | – | – | – | – | – | – | COc1ccc2cc(C(=O)OCCP(=O)(O)O)oc2c1 [listing 1 of 2 here] | Activity (Rattus norvegicus [11]): Active; Activity (Rattus norvegicus [12]): Active
– | – | – | – | – | – | – | COc1ccc2cc(C(=O)OCCN(C)C)oc2c1 [listing 2 of 2 here] | Activity (Rattus norvegicus [13]): Active; Activity (Rattus norvegicus [14]): Active; Activity (Rattus norvegicus [15]): Active; Activity (Rattus norvegicus [11]): Active; Activity (Rattus norvegicus [12]): Active
– | – | – | – | – | – | – | COc1ccc2cc(C(=O)OCCN(C)C)oc2c1.CS(=O)(=O)O | LD50 [8]: > 500 mg/kg/day
Insoluble | Insoluble | Insoluble | Insoluble | Insoluble | Soluble | Soluble | CCCCOC(=O)c1cc2ccc(OC)cc2s1 | –
– | – | – | – | – | – | – | CC(=O)c1cc2ccccc2s1 | Activity (Rattus norvegicus [13]): Active; Activity (Rattus norvegicus [14]): Active; Activity (Rattus norvegicus [15]): Active; Activity (Rattus norvegicus [11]): Active; Activity (Rattus norvegicus [12]): Active; Papp A→B at 2 h, 10 µM [16]: 22.1 ×10⁻⁶ cm/s; Activity [17]: 351 Ω·cm²; Activity [18]: 0.179%; half-life at 0.5 h, 100 µM (in vitro [9]; liver microsomes): 1.25 min; microsomal CLint at 0.5 h, 100 µM (in vitro [10]; liver microsomes): > 300 µL/min/mg
– | – | – | – | – | – | – | COc1ccc2cc(C(=O)OCCCN(C)C)sc2c1 [listing 2 of 2 here] | Activity (Rattus norvegicus [11]): Active; Activity (Rattus norvegicus [12]): Active
– | – | – | – | – | – | – | CN(C)CCCOc1nn(Cc2ccccc2)c2ccccc12 [BENZYDAMINE] | half-life at 0.5 h, 100 µM (in vitro [9]; microsomes): 43.1 min; microsomal CLint at 0.5 h, 100 µM (in vitro [10]; microsomes): 16.1 µL/min/mg
Insoluble | Insoluble | Insoluble | Insoluble | Soluble | Soluble | Soluble | CN(C)CCNC(=O)c1cc2cc3c(cc2s1)OCO3 | –
– | – | – | – | – | – | – | CC[C@H]1OC(=O)[C@H](C)[C@@H](O[C@H]2C[C@@](C)(OC)[C@@H](O)[C@H](C)O2)[C@H](C)[C@@H](O[C@@H]2O[C@H](C)C[C@H](N(C)C)[C@H]2O)[C@](C)(O)C[C@@H](C)C(=O)[C@H](C)[C@@H](O)[C@]1(C)O [ERYTHROMYCIN] | Papp ([16]; caco-2, 2 h, 10 µM): 0.0324 10^-6 cm/s; Activity [17]: 396 Ω·cm²; Activity [18]: 0.137%
Insoluble | Soluble | Soluble | Soluble | Soluble | Soluble | Soluble | COc1ccc2cc(C(=O)OCCN3CCOCC3)oc2c1 | –
Insoluble | Insoluble | Insoluble | Insoluble | Insoluble | Insoluble | Soluble | CCOC(=O)c1cc2cc3c(cc2s1)OCO3 | –
– | – | – | – | – | – | – | CN/C(=N/CCSCc1nc[nH]c1C)NC#N [CIMETIDINE] | Papp A→B at 2 h, 10 µM [16]: 0.679 ×10⁻⁶ cm/s; Activity [17]: 318 Ω·cm²; Activity [18]: 0.134%
– | – | – | – | – | – | – | COCCc1ccc(OCC(O)CNC(C)C)cc1 (stereo unspecified) [METOPROLOL] | Papp A→B at 2 h, 10 µM [16]: 32.6 ×10⁻⁶ cm/s; Activity [17]: 326 Ω·cm²; Activity [18]: 0.154%; half-life at 0.5 h, 100 µM (in vitro [9]; microsomes): 159 min; microsomal CLint at 0.5 h, 100 µM (in vitro [10]; liver microsomes): 4.35 µL/min/mg
Insoluble | Soluble | Soluble | Soluble | Soluble | Soluble | Soluble | COc1ccc2cc(C(=O)OCP(=O)(O)O)oc2c1 | –
Insoluble | Insoluble | Insoluble | Insoluble | Soluble | Soluble | Soluble | CN(C)CCCOC(=O)c1cc2cc3c(cc2s1)OCO3 | –
– | – | – | – | – | – | – | CS(=O)(=O)O.O=C(OCCN1CCOCC1)c1cc2cc3c(cc2s1)OCO3 | LD50 [8]: > 500 mg/kg/day

SMILES | solubility [1] | solubility [2] | solubility [3] | solubility [4] | solubility [5] | solubility [6] | solubility [7] | also measured
COc1ccc2cc(C(=O)OCCN(C)C)oc2c1 [listing 1 of 2 here] | Insoluble | Soluble | Soluble | Soluble | Soluble | Soluble | Soluble | –
O=C(OCCN1CCOCC1)c1cc2cc3c(cc2s1)OCO3 [listing 2 of 2 here] | Insoluble | Insoluble | Insoluble | Soluble | Soluble | Soluble | Soluble | –
COc1ccc2cc(C(=O)OCCCN(C)C)sc2c1 [listing 1 of 2 here] | Insoluble | Insoluble | Insoluble | Insoluble | Soluble | Soluble | Soluble | –
COc1ccc2cc(C(=O)NCCN(C)C)oc2c1 | Insoluble | Insoluble | Soluble | Soluble | Soluble | Soluble | Soluble | –
COc1ccc2cc(C(=O)OCCP(=O)(O)O)oc2c1 [listing 2 of 2 here] | Soluble | Soluble | Soluble | Soluble | Soluble | Soluble | Soluble | –
